Data as given in ChEMBL document CHEMBL3286094, “Synthesis and biological evaluation of novel bisbenzimidazoles as Escherichia coli topoisomerase IA inhibitors and potential antibacterial agents” (J Med Chem, 2014).
≈ marks a conversion by molar mass, not a printed value. Calls of active or inactive are those of the source. The rule behind the calls is not given here.

Columns and labels:
[1] = system: Escherichia coli; assay: Antibacterial activity against chloramphenicol/ampicillin/kanamycin/trimethoprim/ciprofloxacin/nalidixic acid-resistant Escherichia coli 151 assessed as growth inhibition after 18 to 24 hrs by broth microdilution method; format: functional
[2] = system: Escherichia coli; assay: Bactericidal activity against Escherichia coli ATCC 25922 by agar plating method; format: functional
[3] = system: Escherichia coli; assay: Bactericidal activity against chloramphenicol/ampicillin/kanamycin/trimethoprim/ciprofloxacin/nalidixic acid-resistant Escherichia coli 151 by agar plating method; format: functional
[4] = system: Escherichia coli; assay: Antibacterial activity against ampicillin/trimethoprim/piperacillin-resistant Escherichia coli MKNJ isolated from water source assessed as growth inhibition after 18 to 24 hrs by broth microdilution method
[5] = system: Escherichia coli; assay: Bactericidal activity against cefazolinl/ampicillin/piperacillin/cefuroxime/cefepime/cefotaxime/tetracycline/ciprofloxacin-resistant Escherichia coli NG3 isolated from water source by agar plating method
[6] = system: Escherichia coli; assay: Antibacterial activity against ampicillin/tetracycline/piperacillin-resistant Escherichia coli WB31 isolated from water source assessed as growth inhibition after 18 to 24 hrs by broth microdilution method
[7] = system: Escherichia coli; assay: Antibacterial activity against ciprofloxacin-resistant Escherichia coli 72 assessed as growth inhibition after 18 to 24 hrs by broth microdilution method; format: functional
[8] = system: Escherichia coli; assay: Bactericidal activity against chloroamphenicol/ampicillin/kanamycin/trimethoprim/ciprofloxacin/nalidixic acid-resistant Escherichia coli 85 by agar plating method; format: functional
[9] = system: Escherichia coli; assay: Bactericidal activity against multidrug-resistant Escherichia coli IP9 isolated from water source by agar plating method
[10] = system: Escherichia coli; assay: Bactericidal activity against ampicillin/trimethoprim/nalidixic acid-resistant Escherichia coli 118 by agar plating method; format: functional
[11] = system: Escherichia coli; assay: Bactericidal activity against multidrug-resistant Escherichia coli IS 54 isolated from water source by agar plating method; details: IS 54, Water
[12] = system: Escherichia coli; assay: Bactericidal activity against ciprofloxacin-resistant Escherichia coli 72 by agar plating method; format: functional
[13] = system: Escherichia coli; assay: Bactericidal activity against tetracycline/trimethoprim-resistant Escherichia coli IST isolated from water source by agar plating method
[14] = system: Escherichia coli; assay: Antibacterial activity against Escherichia coli DH5[alpha] assessed as growth inhibition after 18 to 24 hrs by broth microdilution method; format: functional
[15] = system: Escherichia coli; assay: Bactericidal activity against gentamicin/kanamycin/tetracycline/nalidixic acid-resistant Escherichia coli 360 by agar plating method; format: functional
[16] = system: Escherichia coli; assay: Bactericidal activity against cefazolinl/ampicillin/piperacillin/cefuroxime/cefepime/cefotaxime/tetracycline/trimethoprim-resistant Escherichia coli KK16 isolated from water source by agar plating method
[17] = system: Escherichia coli; assay: Antibacterial activity against Escherichia coli ATCC 25922 in iv dosed Balb/c neutropenic thigh infection model assessed as concentration required to cause 3 log10CFU reduction per gram of thigh administered as single bolus dose at 2 hrs post inoculation measured after 24 hrs; format: functional
Method in brief: (§1)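 Neutropenic thigh infection with E. coli ATCC 25922. Compound was dosed at 3 and 5 mg/kg body weight/day. Read-out was thigh bacterial burden, expressed as log reduction and compared with the static level.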

[18] = Binding affinity to d(ATATATATATATAT)2 DNA (unknown origin) by fluorescence spectroscopic analysis
Method in brief: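 Fluorescence titration of the compound with a poly(AT) DNA sequence, with the binding constant derived from the titration.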

[19] = system: Escherichia coli; assay: Antibacterial activity against Escherichia coli ATCC 25922 in iv dosed Balb/c neutropenic thigh infection model assessed as reduction of bacterial burden in thigh administered as single bolus dose at 2 hrs post inoculation measured after 24 hrs; format: functional; method in brief: as §1
[20] = system: Escherichia coli; assay: Binding affinity to Escherichia coli DNA topoisomerase-1A by isothermal titration calorimetric analysis in presence of MgCl2/KCl
Method in brief: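 Isothermal titration calorimetry with sequential injections of EcTopo 1A into the compound solution. Raw heats were corrected using injections of identical amounts of EcTopo 1A into buffer alone. Binding affinity constant and binding free energy were derived from the thermogram.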

[21] = system: Escherichia coli; assay: Inhibition of Escherichia coli DNA topoisomerase-1A using supercoiled pHOT1 plasmid DNA as substrate assessed as inhibition of DNA relaxation at 5 to 100 uM after 30 mins by agarose gel electrophoresis in presence of 25 mM MgCl2
[22] = system: Escherichia coli; assay: Antibacterial activity against Escherichia coli ATCC 25922 in iv dosed Balb/c neutropenic thigh infection model assessed as concentration required to cause 1 log10CFU reduction per gram of thigh administered as single bolus dose at 2 hrs post inoculation measured after 24 hrs; format: functional; method in brief: as §1
[23] = system: Escherichia coli; assay: Antibacterial activity against Escherichia coli ATCC 25922 in Balb/c systemic infection model assessed as increase in survival at 7 mg/kg, iv administered single bolus dose measured every day for 7 days relative to vehicle-treated control; format: functional; details: ATCC 25922, in Mus musculus, 168 h
Method in brief: (§2)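 Mice were infected intraperitoneally with E. coli ATCC 25922 suspended in saline. Treatment was a single bolus intravenous tail-vein injection at 3, 5 or 7 mg/kg body weight, dissolved in sterile water. A vehicle-only group served as control. Survival was monitored after infection.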

[24] = system: Escherichia coli; assay: Antibacterial activity against Escherichia coli ATCC 25922 in iv dosed Balb/c systemic infection model assessed as increase in survival administered single bolus dose measured every day for 7 days; format: functional; method in brief: as §2

| SMILES | MIC50 [1] | MIC90 [1] | MBC [2] | MBC [3] | MIC50 [4] | MIC90 [4] | MBC [5] | MIC50 [6] | MIC90 [6] | MIC50 [7] | MIC90 [7] | MBC [8] | MBC [9] | MBC [10] | MBC [11] | MBC [12] | MBC [13] | MIC50 [14] | MIC90 [14] | MBC [16] | other results |
| --- | --- | --- | --- | --- | --- | --- | --- | --- | --- | --- | --- | --- | --- | --- | --- | --- | --- | --- | --- | --- | --- |
| CCOc1ccc(-c2nc3ccc(-c4nc5ccc(N6CCN(CCN(C)C)CC6)cc5[nH]4)cc3[nH]2)cc1 | 32 µg/mL (≈ 62.8 µM) | 61.6 µg/mL (≈ 121 µM) | 16 µg/mL (≈ 31.4 µM) | 64 µg/mL (≈ 126 µM) | 16 µg/mL (≈ 31.4 µM) | 30.6 µg/mL (≈ 60 µM) | 16 µg/mL (≈ 31.4 µM) | 16 µg/mL (≈ 31.4 µM) | 29.4 µg/mL (≈ 57.7 µM) | 32 µg/mL (≈ 62.8 µM) | 57.2 µg/mL (≈ 112 µM) | 32 µg/mL (≈ 62.8 µM) | 128 µg/mL (≈ 251 µM) | 16 µg/mL (≈ 31.4 µM) | 64 µg/mL (≈ 126 µM) | 64 µg/mL (≈ 126 µM) | 64 µg/mL (≈ 126 µM) | 1 µg/mL (≈ 1.96 µM) | 14.5 µg/mL (≈ 28.5 µM) | 32 µg/mL (≈ 62.8 µM) | MBC [15]: 128 µg/mL (≈ 251 µM) |
| COc1ccc(-c2nc3ccc(-c4nc5ccc(N6CCN(c7ncccn7)CC6)cc5[nH]4)cc3[nH]2)cc1OC | 16 µg/mL (≈ 30 µM) | 30.4 µg/mL (≈ 57.1 µM) | 64 µg/mL (≈ 120 µM) | 32 µg/mL (≈ 60.1 µM) | 32 µg/mL (≈ 60.1 µM) | 61.4 µg/mL (≈ 115 µM) | 32 µg/mL (≈ 60.1 µM) | 16 µg/mL (≈ 30 µM) | 30.2 µg/mL (≈ 56.7 µM) | 16 µg/mL (≈ 30 µM) | 30.1 µg/mL (≈ 56.5 µM) | 64 µg/mL (≈ 120 µM) |  | 8 µg/mL (≈ 15 µM) | 64 µg/mL (≈ 120 µM) | 32 µg/mL (≈ 60.1 µM) | 32 µg/mL (≈ 60.1 µM) | 2 µg/mL (≈ 3.76 µM) | 3.6 µg/mL (≈ 6.76 µM) | 32 µg/mL (≈ 60.1 µM) |  |
| COc1ccc(-c2nc3ccc(-c4nc5ccc(N6CCN(c7ccncc7)CC6)cc5[nH]4)cc3[nH]2)cc1OC | 1 µg/mL (≈ 1.88 µM) | 1.7 µg/mL (≈ 3.2 µM) | 4 µg/mL (≈ 7.52 µM) | 2 µg/mL (≈ 3.76 µM) | 2 µg/mL (≈ 3.76 µM) | 3.7 µg/mL (≈ 6.96 µM) | 2 µg/mL (≈ 3.76 µM) | 2 µg/mL (≈ 3.76 µM) | 3.7 µg/mL (≈ 6.96 µM) | 1 µg/mL (≈ 1.88 µM) | 1.6 µg/mL (≈ 3.01 µM) | 4 µg/mL (≈ 7.52 µM) | 4 µg/mL (≈ 7.52 µM) | 2 µg/mL (≈ 3.76 µM) | 2 µg/mL (≈ 3.76 µM) | 2 µg/mL (≈ 3.76 µM) | 1 µg/mL (≈ 1.88 µM) | 0.5 µg/mL (≈ 0.941 µM) | 1.8 µg/mL (≈ 3.39 µM) | 2 µg/mL (≈ 3.76 µM) | MBC [15]: 2 µg/mL (≈ 3.76 µM) |
| CCOc1ccc(-c2nc3ccc(-c4nc5ccc(N6CCN(CC)CC6)cc5[nH]4)cc3[nH]2)cc1 | 4 µg/mL (≈ 8.57 µM) | 6.8 µg/mL (≈ 14.6 µM) | 4 µg/mL (≈ 8.57 µM) | 8 µg/mL (≈ 17.1 µM) | 4 µg/mL (≈ 8.57 µM) | 7.6 µg/mL (≈ 16.3 µM) | 8 µg/mL (≈ 17.1 µM) | 4 µg/mL (≈ 8.57 µM) | 7.2 µg/mL (≈ 15.4 µM) | 4 µg/mL (≈ 8.57 µM) | 7.2 µg/mL (≈ 15.4 µM) | 8 µg/mL (≈ 17.1 µM) | 8 µg/mL (≈ 17.1 µM) | 2 µg/mL (≈ 4.29 µM) | 8 µg/mL (≈ 17.1 µM) | 8 µg/mL (≈ 17.1 µM) | 8 µg/mL (≈ 17.1 µM) | 0.5 µg/mL (≈ 1.07 µM) | 0.7 µg/mL (≈ 1.5 µM) | 2 µg/mL (≈ 4.29 µM) | MBC [15]: 64 µg/mL (≈ 137 µM) |
| CCCN1CCN(c2ccc3nc(-c4ccc5nc(-c6ccc(OC)c(OC)c6)[nH]c5c4)[nH]c3c2)CC1 | 8 µg/mL (≈ 16.1 µM) | 15.1 µg/mL (≈ 30.4 µM) | 16 µg/mL (≈ 32.2 µM) | 16 µg/mL (≈ 32.2 µM) | 4 µg/mL (≈ 8.05 µM) | 7.6 µg/mL (≈ 15.3 µM) | 8 µg/mL (≈ 16.1 µM) | 8 µg/mL (≈ 16.1 µM) | 15.2 µg/mL (≈ 30.6 µM) | 2 µg/mL (≈ 4.03 µM) | 3.4 µg/mL (≈ 6.85 µM) | 16 µg/mL (≈ 32.2 µM) | 16 µg/mL (≈ 32.2 µM) | 4 µg/mL (≈ 8.05 µM) | 16 µg/mL (≈ 32.2 µM) | 4 µg/mL (≈ 8.05 µM) | 16 µg/mL (≈ 32.2 µM) | 2 µg/mL (≈ 4.03 µM) | 3.2 µg/mL (≈ 6.44 µM) | 4 µg/mL (≈ 8.05 µM) | MBC [15]: 16 µg/mL (≈ 32.2 µM) |
| CCCN1CCN(c2ccc3nc(-c4ccc5nc(-c6ccc(OCC)cc6)[nH]c5c4)[nH]c3c2)CC1 | 1 µg/mL (≈ 2.08 µM) | 1.7 µg/mL (≈ 3.54 µM) | 0.4 µg/mL (≈ 0.832 µM) | 2 µg/mL (≈ 4.16 µM) | 1 µg/mL (≈ 2.08 µM) | 3.5 µg/mL (≈ 7.28 µM) | 2 µg/mL (≈ 4.16 µM) | 0.5 µg/mL (≈ 1.04 µM) | 1.7 µg/mL (≈ 3.54 µM) | 2 µg/mL (≈ 4.16 µM) | 3.1 µg/mL (≈ 6.45 µM) | 2 µg/mL (≈ 4.16 µM) | 4 µg/mL (≈ 8.32 µM) | 2 µg/mL (≈ 4.16 µM) | 2 µg/mL (≈ 4.16 µM) | 4 µg/mL (≈ 8.32 µM) | 2 µg/mL (≈ 4.16 µM) | 0.2 µg/mL (≈ 0.416 µM) | 0.8 µg/mL (≈ 1.66 µM) | 2 µg/mL (≈ 4.16 µM) | Activity [17]: 5 mg/kg/day; K [18]: 7 ×10⁷ /M; Activity [19]: Dose-dependent effect; MIC50 ([19]; ATCC 25922, Thigh): 0.2 µg/mL (≈ 0.416 µM); Ka [20]: 6.8 ×10⁶ /M; inhibition [21]: Active; Activity [22]: 3 mg/kg/day; survival at 7 mg/kg [23]: 75%; Activity [24]: Dose-dependent effect; ED50 ([24]; ATCC 25922, in Mus musculus, 168 h): 5 mg/kg; MBC [15]: 2 µg/mL (≈ 4.16 µM) |
